In ChEMBL document CHEMBL3098105, “7,7'-Diazaindirubin--a small molecule inhibitor of casein kinase 2 in vitro and in cells” (Bioorg Med Chem, 2014):

Tests used:
[1] = Antiproliferative activity against human NCI-ADR-RES cells after 3 days by sulforhodamine B assay; format: functional; conditions: 72 h
Procedure, shortened: (§1)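 Tested in the NCI 60 cell line panel. GI50 is the concentration giving 50% inhibition of cell growth, and values are the mean of two series of tests.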

[2] = Antiproliferative activity against human Hs 578T cells after 3 days by sulforhodamine B assay; format: functional; conditions: 72 h; procedure, shortened: as §1
[3] = biological target: Receptor tyrosine-protein kinase erbB-4 (Homo sapiens) (UniProt Q15303); test: Inhibition of human ErbB4 assessed as residual activity at 1 uM relative to control
Chain of Receptor tyrosine-protein kinase erbB-4 (Homo sapiens) (Q15303 whole entry): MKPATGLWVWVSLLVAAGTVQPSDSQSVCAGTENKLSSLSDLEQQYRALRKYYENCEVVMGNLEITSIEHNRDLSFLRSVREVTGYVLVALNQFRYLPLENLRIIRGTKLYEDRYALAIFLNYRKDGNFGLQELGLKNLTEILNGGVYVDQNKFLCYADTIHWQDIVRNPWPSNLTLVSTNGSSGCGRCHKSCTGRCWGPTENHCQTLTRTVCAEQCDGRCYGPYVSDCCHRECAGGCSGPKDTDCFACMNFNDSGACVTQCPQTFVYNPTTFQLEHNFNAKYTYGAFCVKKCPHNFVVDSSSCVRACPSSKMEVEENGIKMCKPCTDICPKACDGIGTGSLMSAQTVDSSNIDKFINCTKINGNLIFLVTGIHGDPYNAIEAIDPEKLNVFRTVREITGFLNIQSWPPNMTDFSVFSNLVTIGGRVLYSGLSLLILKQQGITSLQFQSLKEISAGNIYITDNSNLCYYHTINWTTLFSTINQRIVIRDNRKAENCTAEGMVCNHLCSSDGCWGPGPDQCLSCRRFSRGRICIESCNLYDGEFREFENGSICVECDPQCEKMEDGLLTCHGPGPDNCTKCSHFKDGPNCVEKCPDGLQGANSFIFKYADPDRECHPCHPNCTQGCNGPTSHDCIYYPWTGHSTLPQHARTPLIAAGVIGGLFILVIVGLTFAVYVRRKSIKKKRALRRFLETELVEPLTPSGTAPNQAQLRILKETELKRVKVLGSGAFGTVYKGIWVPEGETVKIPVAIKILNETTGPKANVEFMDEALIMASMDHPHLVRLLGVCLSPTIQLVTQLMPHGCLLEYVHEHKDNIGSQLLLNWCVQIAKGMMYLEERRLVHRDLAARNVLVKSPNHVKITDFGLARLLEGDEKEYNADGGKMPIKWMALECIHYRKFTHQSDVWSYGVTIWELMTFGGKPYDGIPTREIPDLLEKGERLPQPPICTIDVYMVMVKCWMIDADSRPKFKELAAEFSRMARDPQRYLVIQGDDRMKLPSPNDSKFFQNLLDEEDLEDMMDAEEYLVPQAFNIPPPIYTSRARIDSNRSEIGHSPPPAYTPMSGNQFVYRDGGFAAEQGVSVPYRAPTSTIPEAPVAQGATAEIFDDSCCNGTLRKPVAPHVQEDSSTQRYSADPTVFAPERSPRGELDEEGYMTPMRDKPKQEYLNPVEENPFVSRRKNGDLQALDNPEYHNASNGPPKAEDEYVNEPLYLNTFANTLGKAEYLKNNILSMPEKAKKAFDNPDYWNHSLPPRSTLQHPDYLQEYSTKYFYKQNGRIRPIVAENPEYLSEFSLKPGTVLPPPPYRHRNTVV

[4] = tested on: TK-10; test: Antiproliferative activity against human TK10 cells after 3 days by sulforhodamine B assay; format: functional; conditions: TK-10, 72 h
[5] = biological target: 3-phosphoinositide-dependent protein kinase 1 (Homo sapiens) (UniProt O15530); test: Inhibition of human PDK1 assessed as residual activity at 1 uM relative to control
[6] = tested on: A549; test: Antiproliferative activity against human A549 cells after 3 days by sulforhodamine B assay; format: functional; conditions: A549, 72 h; procedure, shortened: as §1
[7] = Antiproliferative activity against human LXFL 529L cells after 3 days by SRB assay; format: functional, cell-based; conditions: 72 h
Procedure, shortened: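 Cells grown at 37 °C, 5% CO2, with 10% heat-inactivated FBS: LXFL529L in RPMI 1640, MCF7 and HT29 in DMEM. Seeded, allowed 24 h growth, then exposed to the drug at various concentrations for 3 days in serum medium. Fixed with TCA for 1 h at 4 °C, stained with 0.4% SRB, eluted in 10 mM Tris pH 10.5, read at 570 nm as % T/C. IC50 taken from dose–response curves of at least three independent experiments.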

[8] = Antiproliferative activity against human HOP92 cells after 3 days by sulforhodamine B assay; format: functional; conditions: HOP-92, 72 h; procedure, shortened: as §1
[9] = biological target: CDK2/Cyclin A2 (Homo sapiens) (UniProt P24941+P20248); test: Inhibition of CDK2/CycA (unknown origin) assessed as residual activity at 10 uM relative to control; format: protein-complex assay
[10] = tested on: HOP-62; test: Antiproliferative activity against human HOP62 cells after 3 days by sulforhodamine B assay; format: functional; conditions: HOP-62, 72 h; procedure, shortened: as §1
[11] = biological target: Vascular endothelial growth factor receptor 3 (Homo sapiens) (UniProt P35916); test: Inhibition of VEGF-R3 (unknown origin) assessed as residual activity at 10 uM relative to control
[12] = biological target: T1, Aurora kinase A (Homo sapiens) (UniProt O14965); test: Inhibition of Aurora-A (unknown origin) assessed as residual activity at 1 uM relative to control
T1 sequence (whole entry): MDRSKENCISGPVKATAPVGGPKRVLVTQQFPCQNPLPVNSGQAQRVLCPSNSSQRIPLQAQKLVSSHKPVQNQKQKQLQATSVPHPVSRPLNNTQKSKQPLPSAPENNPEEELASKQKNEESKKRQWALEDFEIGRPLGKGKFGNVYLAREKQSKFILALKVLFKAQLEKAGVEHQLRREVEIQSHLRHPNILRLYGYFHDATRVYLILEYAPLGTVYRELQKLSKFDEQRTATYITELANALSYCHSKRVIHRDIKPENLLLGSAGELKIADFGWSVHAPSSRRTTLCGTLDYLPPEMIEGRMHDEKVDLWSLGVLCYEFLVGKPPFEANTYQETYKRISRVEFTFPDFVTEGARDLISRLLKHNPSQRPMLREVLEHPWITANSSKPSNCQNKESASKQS

[13] = biological target: Cyclin-dependent kinase 2/cyclin E1 (Homo sapiens) (UniProt P24864+P24941); test: Inhibition of CDK2/CycE (unknown origin) assessed as residual activity at 1 uM relative to control; format: protein-complex assay
[14] = biological target: Cyclin-dependent kinase 1/cyclin B1 (Homo sapiens) (UniProt P06493+P14635); test: Inhibition of CDK1/CycB1 (unknown origin) assessed as residual activity at 10 uM relative to control; format: protein-complex assay
Chain of Cyclin-dependent kinase 1/cyclin B1 (Homo sapiens) (P06493 whole entry, looked up): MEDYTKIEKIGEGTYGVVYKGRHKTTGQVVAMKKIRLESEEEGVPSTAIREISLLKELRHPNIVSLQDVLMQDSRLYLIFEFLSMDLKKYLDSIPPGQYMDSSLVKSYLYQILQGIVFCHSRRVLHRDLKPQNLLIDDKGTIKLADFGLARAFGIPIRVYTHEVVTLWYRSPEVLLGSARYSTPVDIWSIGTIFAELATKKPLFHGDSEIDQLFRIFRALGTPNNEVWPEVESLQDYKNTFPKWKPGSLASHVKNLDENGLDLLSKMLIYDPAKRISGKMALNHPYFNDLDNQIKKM
Chain of Cyclin-dependent kinase 1/cyclin B1 (Homo sapiens) (P14635 whole entry, looked up): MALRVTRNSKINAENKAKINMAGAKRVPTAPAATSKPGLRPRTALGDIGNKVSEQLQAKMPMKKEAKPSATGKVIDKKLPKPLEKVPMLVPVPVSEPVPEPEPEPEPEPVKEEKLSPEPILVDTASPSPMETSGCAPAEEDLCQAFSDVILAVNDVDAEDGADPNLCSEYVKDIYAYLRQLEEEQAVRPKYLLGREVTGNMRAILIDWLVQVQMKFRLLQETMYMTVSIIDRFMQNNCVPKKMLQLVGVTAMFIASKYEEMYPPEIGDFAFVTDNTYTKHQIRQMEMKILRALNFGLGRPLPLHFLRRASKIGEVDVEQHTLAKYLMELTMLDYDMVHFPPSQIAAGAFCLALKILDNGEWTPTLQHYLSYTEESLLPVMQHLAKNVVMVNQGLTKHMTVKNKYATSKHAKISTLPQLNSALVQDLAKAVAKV

[15] = biological target: Insulin-like growth factor 1 receptor (Homo sapiens) (UniProt P08069); test: Inhibition of human IGF-1R assessed as residual activity at 1 uM relative to control
[16] = biological target: Ephrin type-A receptor 3 (Homo sapiens) (UniProt P29320); test: Inhibition of human EphA3 assessed as residual activity at 1 uM relative to control
[17] = biological target: Tyrosine-protein kinase ABL1 (Homo sapiens) (UniProt P00519); test: Inhibition of ABL1 (unknown origin) assessed as residual activity at 1 uM relative to control
Chain of Tyrosine-protein kinase ABL1 (Homo sapiens) (P00519 whole entry): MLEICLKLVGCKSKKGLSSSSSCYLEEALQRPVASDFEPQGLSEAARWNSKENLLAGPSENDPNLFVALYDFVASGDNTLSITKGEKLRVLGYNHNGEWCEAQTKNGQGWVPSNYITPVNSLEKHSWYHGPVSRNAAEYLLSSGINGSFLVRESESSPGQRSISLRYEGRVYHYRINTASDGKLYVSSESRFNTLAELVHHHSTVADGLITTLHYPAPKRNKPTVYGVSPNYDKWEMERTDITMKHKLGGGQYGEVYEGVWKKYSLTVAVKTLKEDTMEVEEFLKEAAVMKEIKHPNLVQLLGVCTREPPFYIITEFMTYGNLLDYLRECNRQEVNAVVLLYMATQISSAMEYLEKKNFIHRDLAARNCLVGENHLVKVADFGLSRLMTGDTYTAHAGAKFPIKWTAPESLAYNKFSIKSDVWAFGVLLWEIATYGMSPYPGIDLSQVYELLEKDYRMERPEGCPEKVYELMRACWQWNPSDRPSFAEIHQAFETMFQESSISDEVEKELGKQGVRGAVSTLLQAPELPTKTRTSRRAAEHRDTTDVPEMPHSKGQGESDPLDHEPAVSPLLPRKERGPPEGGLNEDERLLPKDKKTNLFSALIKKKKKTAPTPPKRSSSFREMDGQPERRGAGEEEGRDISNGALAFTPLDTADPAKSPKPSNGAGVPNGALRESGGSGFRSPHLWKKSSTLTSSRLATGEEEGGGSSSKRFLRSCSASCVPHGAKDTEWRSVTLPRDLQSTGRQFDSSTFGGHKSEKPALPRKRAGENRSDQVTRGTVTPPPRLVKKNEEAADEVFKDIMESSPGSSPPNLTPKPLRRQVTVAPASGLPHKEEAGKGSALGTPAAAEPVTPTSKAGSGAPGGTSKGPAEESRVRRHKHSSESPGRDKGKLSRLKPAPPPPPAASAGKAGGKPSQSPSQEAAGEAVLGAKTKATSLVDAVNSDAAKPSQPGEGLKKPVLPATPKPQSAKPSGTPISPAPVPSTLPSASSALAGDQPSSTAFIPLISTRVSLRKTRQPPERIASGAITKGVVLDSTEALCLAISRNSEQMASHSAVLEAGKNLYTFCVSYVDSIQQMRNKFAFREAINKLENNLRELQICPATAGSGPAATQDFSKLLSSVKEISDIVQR

[18] = biological target: Insulin receptor-related protein (Homo sapiens) (UniProt P14616); test: Inhibition of human IRR assessed as residual activity at 1 uM relative to control
[19] = biological target: Calcium/calmodulin-dependent protein kinase type II subunit gamma (Homo sapiens) (UniProt Q13555); test: Inhibition of human CaMK2gamma assessed as residual activity at 1 uM relative to control
Chain of Calcium/calmodulin-dependent protein kinase type II subunit gamma (Homo sapiens) (Q13555 whole entry): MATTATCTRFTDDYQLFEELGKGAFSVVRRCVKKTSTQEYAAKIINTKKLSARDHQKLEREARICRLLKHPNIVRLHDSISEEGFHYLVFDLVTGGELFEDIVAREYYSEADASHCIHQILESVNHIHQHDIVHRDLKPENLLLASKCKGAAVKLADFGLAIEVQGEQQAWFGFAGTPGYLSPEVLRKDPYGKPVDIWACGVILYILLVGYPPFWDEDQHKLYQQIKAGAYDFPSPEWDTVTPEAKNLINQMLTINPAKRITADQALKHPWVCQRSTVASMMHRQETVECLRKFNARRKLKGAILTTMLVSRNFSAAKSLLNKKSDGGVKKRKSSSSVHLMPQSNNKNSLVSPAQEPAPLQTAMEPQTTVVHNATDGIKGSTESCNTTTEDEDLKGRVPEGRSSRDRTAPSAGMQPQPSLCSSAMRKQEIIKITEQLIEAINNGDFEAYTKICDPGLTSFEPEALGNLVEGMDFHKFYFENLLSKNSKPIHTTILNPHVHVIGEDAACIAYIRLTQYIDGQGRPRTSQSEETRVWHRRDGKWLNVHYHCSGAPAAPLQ

[20] = tested on: MCF7; test: Cell cycle arrest in human MCF7 cells assessed as accumulation at sub-G1 phase at 1 uM after 24 hrs using propidium iodide staining by FACS analysis (reference value: 0.17%); format: functional
[21] = biological target: T2, Muscle, skeletal receptor tyrosine-protein kinase (Homo sapiens) (UniProt O15146); test: Inhibition of human MuSK assessed as residual activity at 1 uM relative to control
T2 sequence (whole entry): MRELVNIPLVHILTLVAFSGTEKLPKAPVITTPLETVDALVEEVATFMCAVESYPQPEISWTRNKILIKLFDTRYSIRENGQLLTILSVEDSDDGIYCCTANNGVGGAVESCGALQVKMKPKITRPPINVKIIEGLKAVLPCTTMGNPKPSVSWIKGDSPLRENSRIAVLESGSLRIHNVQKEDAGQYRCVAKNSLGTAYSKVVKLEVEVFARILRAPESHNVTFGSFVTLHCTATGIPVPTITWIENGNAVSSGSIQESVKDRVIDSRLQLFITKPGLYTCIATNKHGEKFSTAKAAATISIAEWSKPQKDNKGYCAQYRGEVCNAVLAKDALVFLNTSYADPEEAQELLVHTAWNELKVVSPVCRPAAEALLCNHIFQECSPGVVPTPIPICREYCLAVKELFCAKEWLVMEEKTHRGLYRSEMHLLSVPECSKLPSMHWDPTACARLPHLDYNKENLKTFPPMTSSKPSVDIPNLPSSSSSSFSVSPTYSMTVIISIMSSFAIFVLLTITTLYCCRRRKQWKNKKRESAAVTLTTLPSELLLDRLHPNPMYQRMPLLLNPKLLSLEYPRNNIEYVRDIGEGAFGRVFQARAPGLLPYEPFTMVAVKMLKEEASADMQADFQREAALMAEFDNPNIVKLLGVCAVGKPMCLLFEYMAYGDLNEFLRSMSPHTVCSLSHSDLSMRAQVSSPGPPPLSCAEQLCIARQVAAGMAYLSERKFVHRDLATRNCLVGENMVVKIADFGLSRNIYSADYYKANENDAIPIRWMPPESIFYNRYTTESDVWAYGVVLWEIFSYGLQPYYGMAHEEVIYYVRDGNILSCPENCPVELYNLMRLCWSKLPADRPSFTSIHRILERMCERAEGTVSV

[22] = biological target: Vascular endothelial growth factor receptor 2 (Homo sapiens) (UniProt P35968); test: Inhibition of human KDR assessed as residual activity at 1 uM relative to control
Chain of Vascular endothelial growth factor receptor 2 (Homo sapiens) (P35968 whole entry): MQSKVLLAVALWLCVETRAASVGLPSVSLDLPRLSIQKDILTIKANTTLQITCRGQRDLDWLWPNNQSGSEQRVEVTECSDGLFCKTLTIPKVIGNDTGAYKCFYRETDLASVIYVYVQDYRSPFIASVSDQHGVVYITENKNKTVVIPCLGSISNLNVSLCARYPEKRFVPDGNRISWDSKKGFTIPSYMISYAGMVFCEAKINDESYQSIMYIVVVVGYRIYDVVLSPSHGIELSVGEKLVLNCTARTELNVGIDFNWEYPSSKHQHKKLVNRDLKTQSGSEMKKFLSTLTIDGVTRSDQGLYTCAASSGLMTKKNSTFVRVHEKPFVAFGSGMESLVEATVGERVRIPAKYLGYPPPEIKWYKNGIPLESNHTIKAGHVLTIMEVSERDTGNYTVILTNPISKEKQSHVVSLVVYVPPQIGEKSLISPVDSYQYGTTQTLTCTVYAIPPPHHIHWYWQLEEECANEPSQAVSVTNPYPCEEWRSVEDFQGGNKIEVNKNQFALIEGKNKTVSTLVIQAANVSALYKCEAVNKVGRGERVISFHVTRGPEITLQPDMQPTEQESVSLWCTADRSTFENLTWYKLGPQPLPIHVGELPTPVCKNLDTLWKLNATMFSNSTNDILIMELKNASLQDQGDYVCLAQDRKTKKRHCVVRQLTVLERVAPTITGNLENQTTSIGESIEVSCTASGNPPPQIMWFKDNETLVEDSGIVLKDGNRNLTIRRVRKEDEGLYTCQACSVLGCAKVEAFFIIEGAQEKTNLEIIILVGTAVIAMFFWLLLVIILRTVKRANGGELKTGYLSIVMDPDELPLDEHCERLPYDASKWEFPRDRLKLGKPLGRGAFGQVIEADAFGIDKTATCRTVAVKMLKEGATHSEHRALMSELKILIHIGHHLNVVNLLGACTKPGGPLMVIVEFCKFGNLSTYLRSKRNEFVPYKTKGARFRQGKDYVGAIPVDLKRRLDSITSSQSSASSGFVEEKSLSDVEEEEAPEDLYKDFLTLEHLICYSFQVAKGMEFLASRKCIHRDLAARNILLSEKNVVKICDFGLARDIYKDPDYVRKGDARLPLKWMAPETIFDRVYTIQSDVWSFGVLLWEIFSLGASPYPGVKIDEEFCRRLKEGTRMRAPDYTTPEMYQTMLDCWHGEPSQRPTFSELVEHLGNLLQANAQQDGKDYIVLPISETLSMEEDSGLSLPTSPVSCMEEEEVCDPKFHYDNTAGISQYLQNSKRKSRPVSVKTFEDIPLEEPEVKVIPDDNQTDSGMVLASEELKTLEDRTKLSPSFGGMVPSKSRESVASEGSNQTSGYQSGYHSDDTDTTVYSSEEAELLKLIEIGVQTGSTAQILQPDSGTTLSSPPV

Activity [3]: 121%
Activity [5]: 97%
GI50 [6]: 236 nM
Activity [9]: 106%
Activity [11]: 73%
Activity [12]: 85%
Activity [13]: 90%
Activity [14]: 89%
Activity [15]: 112%
Activity [16]: 83%
Activity [17]: 96%
Activity [18]: 80%
Activity [19]: 103%
Activity [21]: 134%
Activity [22]: 76%
SMILES: O=C1Nc2ncccc2/C1=C1/Nc2ncccc2C1=O
GI50 [1]: 1390 nM
GI50 [2]: 1670 nM
GI50 [4]: 2270 nM
IC50 [7]: 60 nM
GI50 [8]: 3040 nM
GI50 [10]: 1370 nM
Activity [20]: 0.16%
